Data published in ChEMBL document CHEMBL1765003, “Discovery of (1S,2R,3R)-2,3-dimethyl-2-phenyl-1-sulfamidocyclopropanecarboxylates: novel and highly selective aggrecanase inhibitors” (J Med Chem, 2011).

Legend:
Cytochrome P450 1A2 = molecular target: T1, Cytochrome P450 1A2 (Homo sapiens, UniProt P05177); test: Inhibition of CYP1A2 at up to 50 uM; format: ADME
T1 sequence (P05177 whole entry): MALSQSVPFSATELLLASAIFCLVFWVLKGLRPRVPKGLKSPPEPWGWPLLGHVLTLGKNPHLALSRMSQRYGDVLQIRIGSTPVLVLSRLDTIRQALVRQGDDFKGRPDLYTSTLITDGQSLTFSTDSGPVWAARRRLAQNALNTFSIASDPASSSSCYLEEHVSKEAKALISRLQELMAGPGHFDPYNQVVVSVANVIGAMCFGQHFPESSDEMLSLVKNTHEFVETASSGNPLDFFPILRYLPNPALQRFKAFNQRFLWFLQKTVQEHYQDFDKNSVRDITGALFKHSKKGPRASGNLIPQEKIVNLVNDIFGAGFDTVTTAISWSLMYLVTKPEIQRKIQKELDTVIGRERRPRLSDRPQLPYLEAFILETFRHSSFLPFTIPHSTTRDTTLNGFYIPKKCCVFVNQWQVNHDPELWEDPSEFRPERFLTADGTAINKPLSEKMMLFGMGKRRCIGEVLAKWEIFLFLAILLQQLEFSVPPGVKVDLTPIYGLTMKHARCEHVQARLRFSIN

Interstitial collagenase = molecular target: T2, Interstitial collagenase (Homo sapiens, UniProt P03956); test: Inhibition of human recombinant MMP1 after 60 mins by fluorescence plate reader
T2 sequence (P03956 whole entry): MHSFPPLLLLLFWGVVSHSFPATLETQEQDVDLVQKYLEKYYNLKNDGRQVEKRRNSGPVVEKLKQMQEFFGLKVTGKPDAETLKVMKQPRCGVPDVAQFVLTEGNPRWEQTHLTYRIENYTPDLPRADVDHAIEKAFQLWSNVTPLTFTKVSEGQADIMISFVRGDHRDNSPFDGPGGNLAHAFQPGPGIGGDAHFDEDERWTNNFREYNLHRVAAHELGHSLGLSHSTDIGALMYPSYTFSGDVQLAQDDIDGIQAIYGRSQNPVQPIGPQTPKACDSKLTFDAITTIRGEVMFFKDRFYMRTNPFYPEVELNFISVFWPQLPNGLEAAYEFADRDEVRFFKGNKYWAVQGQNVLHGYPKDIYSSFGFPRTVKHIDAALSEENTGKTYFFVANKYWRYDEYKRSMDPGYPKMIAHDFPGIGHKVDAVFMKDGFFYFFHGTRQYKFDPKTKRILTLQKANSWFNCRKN
Procedure, shortened: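 Recombinant human enzyme at 20 ng/mL with 10 μM MOCAc-Lys-Pro-Leu-Gly-Leu-A2pr(Dnp)-Ala-Arg-NH₂, in 100 mM Tris-HCl pH 7.5, 150 mM NaCl, 10 mM CaCl₂, 0.05% Brij-35. Enzyme pretreated with inhibitor for 15 min at 25 °C, then substrate added. Fluorescence (ex 325, em 405 nm) read at 60 min. IC50 taken from three points in the linear range; mean of ≥2 determinations.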

[1] = Volume of distribution at steady state in Sprague-Dawley rat at 1 mg/kg, iv; format: ADME, organism-based; design: dose 1 mg/kg, route intravenous; conditions: in vivo, read-out: Vdss
Procedure, shortened: (§1)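 Intravenous dose of 1 mg/kg. Blood sampled at 0.50, 1, 2, 4, 8 and 24 h. Plasma obtained by centrifugation at 10 000 rpm for 5 min and kept at −20 °C until analysis.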

Cytochrome P450 2C9 = Cytochrome P450 2C9 (Homo sapiens, UniProt P11712); test: Inhibition of CYP2C9 at up to 50 uM; format: ADME
[2] = Half life in Sprague-Dawley rat at 10 mg/kg, po; format: ADME, organism-based; design: dose 10 mg/kg, route oral; conditions: in vivo
[3] = Clearance in Sprague-Dawley rat at 1 mg/kg, iv; format: ADME, organism-based; design: dose 1 mg/kg, route intravenous; conditions: in vivo; procedure, shortened: as §1
[4] = molecular target: T3, A disintegrin and metalloproteinase with thrombospondin motifs 4 (Homo sapiens, UniProt O75173); test: Inhibition of human recombinant aggrecanase 1 after 150 mins by fluorescence plate reader
T3 sequence (O75173 whole entry): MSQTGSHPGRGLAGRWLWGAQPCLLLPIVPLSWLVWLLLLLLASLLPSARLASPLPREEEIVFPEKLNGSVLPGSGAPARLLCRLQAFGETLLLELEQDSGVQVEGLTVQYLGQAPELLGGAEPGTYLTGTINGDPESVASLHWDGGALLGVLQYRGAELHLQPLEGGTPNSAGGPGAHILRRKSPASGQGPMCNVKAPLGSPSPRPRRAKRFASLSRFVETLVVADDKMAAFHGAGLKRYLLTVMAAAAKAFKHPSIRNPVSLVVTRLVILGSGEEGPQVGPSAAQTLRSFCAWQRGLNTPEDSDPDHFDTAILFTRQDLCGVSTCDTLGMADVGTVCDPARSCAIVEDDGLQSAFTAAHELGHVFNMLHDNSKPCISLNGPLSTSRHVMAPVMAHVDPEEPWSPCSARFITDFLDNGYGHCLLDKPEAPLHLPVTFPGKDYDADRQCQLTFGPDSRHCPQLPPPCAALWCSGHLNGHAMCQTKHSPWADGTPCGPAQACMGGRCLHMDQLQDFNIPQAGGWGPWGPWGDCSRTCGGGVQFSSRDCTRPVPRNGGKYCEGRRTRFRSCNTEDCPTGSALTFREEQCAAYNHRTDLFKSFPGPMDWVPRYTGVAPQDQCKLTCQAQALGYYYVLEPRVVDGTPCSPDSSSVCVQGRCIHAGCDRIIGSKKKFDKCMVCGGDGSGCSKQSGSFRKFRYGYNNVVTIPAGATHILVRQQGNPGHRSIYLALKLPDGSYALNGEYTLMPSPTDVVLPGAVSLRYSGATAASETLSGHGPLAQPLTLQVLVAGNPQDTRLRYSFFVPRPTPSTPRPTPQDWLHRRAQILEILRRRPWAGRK

Cytochrome P450 2D6 = Cytochrome P450 2D6 (Homo sapiens, UniProt P10635); test: Inhibition of CYP2D6 at up to 50 uM; format: ADME
[5] = Cmax in Sprague-Dawley rat at 10 mg/kg, po; format: ADME, organism-based; design: dose 10 mg/kg, route oral; conditions: in vivo
[6] = molecular target: Disintegrin and metalloproteinase domain-containing protein 17 (Homo sapiens, UniProt P78536); test: Inhibition of human recombinant TACE after 60 mins by fluorescence plate reader
Procedure, shortened: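 rh-TACE at 80 ng/mL with 10 μM MCA-Pro-Leu-Ala-Gln-Ala-Val-Dpa-Arg-Ser-Ser-Ser-Arg-NH₂, in 100 mM Tris-HCl pH 7.5, 150 mM NaCl, 10 mM CaCl₂, 0.05% Brij-35. Inhibitor preincubated for 15 min at 25 °C. Fluorescence (ex 325/em 405 nm) read at 60 min. IC50 from three linear-range points; mean of ≥2.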

Collagenase 3 = Collagenase 3 (Homo sapiens, UniProt P45452); test: Inhibition of human recombinant MMP13 after 60 mins by fluorescence plate reader
Procedure, shortened: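 rh-MMP-13 at 40 ng/mL with 5 μM 7-MCA-Pro-CHA-Gly-NVal-His-Ala-DPA, in Tris-HCl pH 7.5/NaCl/CaCl₂/0.05% Brij-35. Pretreatment with inhibitor for 15 min at 25 °C, then substrate started the reaction. Fluorescence (ex 325/em 405 nm) read at 60 min. IC50 from three central linear points, averaged over ≥2 determinations.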

Cytochrome P450 2D6, sequence (P10635 whole entry): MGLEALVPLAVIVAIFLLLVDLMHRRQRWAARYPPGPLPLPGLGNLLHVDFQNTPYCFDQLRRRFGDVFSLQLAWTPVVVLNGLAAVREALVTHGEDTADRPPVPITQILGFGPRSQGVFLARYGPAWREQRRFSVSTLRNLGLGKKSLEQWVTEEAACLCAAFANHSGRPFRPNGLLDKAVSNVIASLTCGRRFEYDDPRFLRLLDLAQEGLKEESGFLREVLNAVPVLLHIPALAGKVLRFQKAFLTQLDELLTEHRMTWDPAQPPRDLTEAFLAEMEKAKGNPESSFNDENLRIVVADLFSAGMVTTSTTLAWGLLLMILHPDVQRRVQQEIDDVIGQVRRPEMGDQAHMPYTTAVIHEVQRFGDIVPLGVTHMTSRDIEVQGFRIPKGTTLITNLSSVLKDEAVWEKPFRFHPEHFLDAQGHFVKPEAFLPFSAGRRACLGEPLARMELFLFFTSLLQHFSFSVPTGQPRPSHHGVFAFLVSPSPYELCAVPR
Disintegrin and metalloproteinase domain-containing protein 17, sequence (P78536 whole entry, the tested form may be a part): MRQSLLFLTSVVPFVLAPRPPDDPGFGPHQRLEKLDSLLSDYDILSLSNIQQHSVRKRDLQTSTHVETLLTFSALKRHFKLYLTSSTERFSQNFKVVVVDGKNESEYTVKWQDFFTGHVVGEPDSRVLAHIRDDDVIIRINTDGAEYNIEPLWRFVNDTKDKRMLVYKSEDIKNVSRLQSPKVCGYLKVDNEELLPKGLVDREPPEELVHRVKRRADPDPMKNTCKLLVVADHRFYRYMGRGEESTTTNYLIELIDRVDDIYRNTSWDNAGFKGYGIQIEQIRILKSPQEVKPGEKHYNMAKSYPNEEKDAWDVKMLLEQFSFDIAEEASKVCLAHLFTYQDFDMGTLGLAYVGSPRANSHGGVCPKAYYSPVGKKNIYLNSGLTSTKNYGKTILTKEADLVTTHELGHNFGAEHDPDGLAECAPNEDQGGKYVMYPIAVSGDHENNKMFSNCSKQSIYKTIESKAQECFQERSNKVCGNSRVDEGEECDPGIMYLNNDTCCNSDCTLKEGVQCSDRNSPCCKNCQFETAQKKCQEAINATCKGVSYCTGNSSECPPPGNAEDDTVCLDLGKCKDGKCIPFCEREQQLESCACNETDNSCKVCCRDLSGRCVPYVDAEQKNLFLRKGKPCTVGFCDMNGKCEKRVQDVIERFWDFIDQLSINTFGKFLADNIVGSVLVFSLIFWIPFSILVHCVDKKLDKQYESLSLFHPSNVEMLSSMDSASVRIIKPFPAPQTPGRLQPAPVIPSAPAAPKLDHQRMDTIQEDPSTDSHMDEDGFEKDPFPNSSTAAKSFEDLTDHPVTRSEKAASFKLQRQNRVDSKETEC
Cytochrome P450 2C9, sequence (P11712 whole entry): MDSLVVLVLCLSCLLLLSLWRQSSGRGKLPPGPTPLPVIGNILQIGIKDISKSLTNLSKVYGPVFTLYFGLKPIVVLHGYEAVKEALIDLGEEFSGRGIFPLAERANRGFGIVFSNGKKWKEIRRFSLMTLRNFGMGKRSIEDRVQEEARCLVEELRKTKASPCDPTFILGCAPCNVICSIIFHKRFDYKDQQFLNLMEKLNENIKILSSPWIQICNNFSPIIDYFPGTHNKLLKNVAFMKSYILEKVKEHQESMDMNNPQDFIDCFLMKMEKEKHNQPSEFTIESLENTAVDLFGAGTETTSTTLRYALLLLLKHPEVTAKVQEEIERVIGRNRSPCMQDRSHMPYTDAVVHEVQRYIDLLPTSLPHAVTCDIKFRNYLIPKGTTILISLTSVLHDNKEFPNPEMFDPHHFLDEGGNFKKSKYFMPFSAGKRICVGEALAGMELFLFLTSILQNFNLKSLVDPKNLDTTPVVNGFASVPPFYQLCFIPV

inhibition (INH) (Cytochrome P450 1A2): Not Active | IC50 (Interstitial collagenase): > 10 µM | Vd [1]: 0.25 L/kg | inhibition (INH) (Cytochrome P450 2C9): Not Active | half-life [2]: 4 h | clearance [3]: 1 mL/min/kg | IC50 [4]: 0.023 µM | inhibition (INH) (Cytochrome P450 2D6): Not Active | Cmax [5]: 54.1 µM | IC50 [6]: > 10 µM | IC50 (Collagenase 3): > 10 µM
Structure (SMILES): C[C@@H]1[C@](C)(c2ccccc2)[C@]1(NS(=O)(=O)N1CCc2c(nc3cc(F)ccn23)C1)C(=O)O
